Each structure is given as a SMILES string. The source made the active and inactive calls. No cut-off for these calls is given here. Where a SMILES comes first, the peptide text is derived from it. Bridges are numbered along the chain shown (N, C = ends). Roman numbers before positions name the chains, in order. [ ]: non-standard residue; d: D form. The star is where a group is joined. 5TAMRA = CN(C)c1ccc2c(c1)Oc1cc(N(C)C)ccc1C21OC(=O)c2cc(C(=O)*)ccc21; Cha = N[C@@H](CC1CCCCC1)C(=O)O

The nature of data set [1]: Drug localization in mitochondria of human HeLa cells at EC50 incubated for 3 hrs by fluorescence based assay. It counts as ADME.
The test system of data set [2] is Lipid bilayer. As to the kind of experiment: Binding affinity to DLCL-rich POPC/POPE by fluorescence based analysis.
Data set [3] deals with Lipid bilayer. As to the kind of experiment: Binding affinity to cardiolipin-rich POPC/POPE by fluorescence based analysis. In a few lines: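 NBD-labelled peptide monomer at 1 μM in PBS, mixed with liposomes of POPC/POPE (2:1) containing 10% CL, with CL-free POPC/POPE liposomes for comparison. Association was followed by NBD fluorescence (ex 467/em 536 nm), n = 3. For dissociation, liposomes were at 100 μM and unlabelled acetylated peptide was added stepwise up to 40 μM, with a 10 min dark incubation before each read.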

Consider `CC(=O)N[C@@H](CC1CCCCC1)C(=O)N[C@H]1CSSC[C@@H](C(=O)N[C@@H](CCCNC(=N)N)C(N)=O)NC(=O)[C@H](CC2CCCCC2)NC(=O)[C@H](CCCNC(=N)N)NC(=O)[C@H](CCCNC(=N)N)NC(=O)[C@H](CC(C)C)NC(=O)[C@H](CC(C)C)NC(=O)[C@H](CCCNC(=N)N)NC(=O)[C@@H](NC(=O)[C@H](CC2CCCCC2)NC(=O)c2ccc3c(c2)C(=O)OC32c3ccc(N(C)C)cc3Oc3cc(N(C)C)ccc32)CSSC[C@@H](C(=O)N[C@@H](CCCNC(=N)N)C(N)=O)NC(=O)[C@H](CC2CCCCC2)NC(=O)[C@H](CCCNC(=N)N)NC(=O)[C@H](CCCNC(=N)N)NC(=O)[C@H](CC(C)C)NC(=O)[C@H](CC(C)C)NC(=O)[C@H](CCCNC(=N)N)NC1=O` (I: Ac-[Cha]CRLLRR[Cha]CR-NH2 / II: 5TAMRA-[Cha]CRLLRR[Cha]CR-NH2; disulfide I:2-II:9, I:9-II:2), for which, in data set [1], the Drug uptake came out at 53%. In data set [1], `CC(=O)N[C@@H](CC1CCCCC1)C(=O)N[C@H]1CSSC[C@@H](C(=O)N[C@@H](CCCNC(=N)N)C(N)=O)NC(=O)[C@H](CC(C)C)NC(=O)[C@H](CCCNC(=N)N)NC(=O)[C@H](CCCNC(=N)N)NC(=O)[C@H](CC2CCCCC2)NC(=O)[C@H](CC(C)C)NC(=O)[C@H](CCCNC(=N)N)NC(=O)[C@@H](NC(=O)[C@H](CC2CCCCC2)NC(=O)c2ccc3c(c2)C(=O)OC32c3ccc(N(C)C)cc3Oc3cc(N(C)C)ccc32)CSSC[C@@H](C(=O)N[C@@H](CCCNC(=N)N)C(N)=O)NC(=O)[C@H](CC(C)C)NC(=O)[C@H](CCCNC(=N)N)NC(=O)[C@H](CCCNC(=N)N)NC(=O)[C@H](CC2CCCCC2)NC(=O)[C@H](CC(C)C)NC(=O)[C@H](CCCNC(=N)N)NC1=O` (I: Ac-[Cha]CRL[Cha]RRLCR-NH2 / II: 5TAMRA-[Cha]CRL[Cha]RRLCR-NH2; disulfide I:2-II:9, I:9-II:2) showed a Drug uptake of 53%. On to `CC(=O)N[C@@H](CC1CCCCC1)C(=O)N[C@@H](CS)C(=O)N[C@@H](CCCNC(=N)N)C(=O)N[C@@H](CC(C)C)C(=O)N[C@@H](CC1CCCCC1)C(=O)N[C@@H](CCCNC(=N)N)C(=O)N[C@@H](CCCNC(=N)N)C(=O)N[C@@H](CC1CCCCC1)C(=O)N[C@@H](CS)C(=O)N[C@@H](CCCNC(=N)N)C(N)=O` (Ac-[Cha]CRL[Cha]RR[Cha]CR-NH2), for which the outcome in data set [2] and in data set [3] was Active. In data set [1], `CC(=O)N[C@@H](CC(C)C)C(=O)N[C@H]1CSSC[C@@H](C(=O)N[C@@H](CCCNC(=N)N)C(N)=O)NC(=O)[C@H](CC(C)C)NC(=O)[C@H](CCCNC(=N)N)NC(=O)[C@H](CCCNC(=N)N)NC(=O)[C@H](CC(C)C)NC(=O)[C@H](CC2CCCCC2)NC(=O)[C@H](CCCNC(=N)N)NC(=O)[C@@H](NC(=O)[C@H](CC(C)C)NC(=O)c2ccc3c(c2)C(=O)OC32c3ccc(N(C)C)cc3Oc3cc(N(C)C)ccc32)CSSC[C@@H](C(=O)N[C@@H](CCCNC(=N)N)C(N)=O)NC(=O)[C@H](CC(C)C)NC(=O)[C@H](CCCNC(=N)N)NC(=O)[C@H](CCCNC(=N)N)NC(=O)[C@H](CC(C)C)NC(=O)[C@H](CC2CCCCC2)NC(=O)[C@H](CCCNC(=N)N)NC1=O` (I: Ac-LCR[Cha]LRRLCR-NH2 / II: 5TAMRA-LCR[Cha]LRRLCR-NH2; disulfide I:2-II:9, I:9-II:2) yielded a Drug uptake of 53%.

(Values after ChEMBL document CHEMBL5634162, “Cyclohexylalanine-Containing α-Helical Amphipathic Peptide Targets Cardiolipin, Rescuing Mitochondrial Dysfunction in Kidney Injury” (J Med Chem, 2024).)
